Measurements as given in ChEMBL document CHEMBL1121598, “Acylthioxanthenes: agents which selectively reduce decerebrate rigidity in the cat” (1980).

Experiments:
Assay type in all cases: functional
[1] = tested on: Felis catus; assay: Reduction of the integrated electromyographic response by 50% in cat after intravenous administration
Procedure, shortened: (§1)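 Intercollicular decerebration of cats (midbrain sectioned between colliculi) under halothane, anesthesia then stopped; ≥1 h later, integrated EMG of quadriceps recorded in response to controlled stretches. Drug infused iv in saline in graded doses, stretch response repeated; dose (μmol/kg iv) reducing stretch response by 50% determined.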

[2] = tested on: Felis catus; assay: Dose of compound to reduce the integrated electromyographic response by 50% in cat after intravenous administration; value from second experiment.; procedure, shortened: as §1
[3] = Ratio of motor activity and activity A
[4] = tested on: Mus musculus; assay: Reduction of locomotor activity count to 50% of the control in mouse after oral administration
Procedure, shortened: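 Mouse locomotor activity by Dews method, modified: drug given orally, activity measured for 5 min starting 1 h later. Dose (μmol/kg po) reducing locomotor activity count to 50% of control determined.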

[5] = tested on: Felis catus; assay: Reduction of the integrated electromyographic response by 50% in cat after peroral administration
[6] = tested on: Felis catus; assay: Dose of compound to reduce the integrated electromyographic response by 50% in cat after peroral administration; Range is 5.5-13.7
[7] = tested on: Felis catus; assay: Dose of compound to reduce the integrated electromyographic response by 50% in cat after peroral administration; Range is 5.1-12.5

Row | SMILES | Activity A [1] | Activity A [2] | Ratio [3] | Locomotor activity [4] | Activity B [5] | Activity B [6] | Activity B [7]
1 | CC(=O)c1ccc2c(c1)C(O)(CC(C)CN(C)C)c1ccccc1S2 (configuration not stated) | 3.17 µM/kg | >21.18 µM/kg |  |  |  |  | 
2 | CCC(=O)c1ccc2c(c1)C(=C1CCN(C)CC1)c1ccccc1S2 | 0.68 µM/kg |  | 141 | 96 µM/kg |  |  | 
3 | CCC(=O)c1ccc2c(c1)/C(=C\CCN(C)C)c1ccccc1S2 (stereo in doubt; 35) [listing 1 of 2 here] |  |  | 753 |  |  |  | 
4 | CCC(=O)c1ccc2c(c1)/C(=C\CCN(C)C)c1ccccc1S2 (stereo in doubt; 36) [listing 1 of 2 here] | 0.15 µM/kg |  |  | 120 µM/kg | 1.8 µM/kg |  | 
5 | CC(/C=C1/c2ccccc2Sc2ccc(C(=O)C(C)C)cc21)CN(C)C (configuration not stated) | 0.67 µM/kg |  | 216 | 145 µM/kg |  |  | 
6 | CCC(=O)c1ccc2c(c1)C(CCCN(C)C)c1cc(Cl)ccc1S2 (configuration not stated) | 6.17 µM/kg |  | 56 | 343 µM/kg |  |  | 
7 | CC(=O)c1ccc2c(c1)/C(=C\CCN(C)C)c1cc(Cl)ccc1S2 (stereo in doubt; 32) [listing 1 of 2 here] | 0.81 µM/kg |  |  | 96 µM/kg |  |  | 
8 | CCCCC(=O)c1ccc2c(c1)/C(=C\CCN(C)C)c1ccccc1S2 | 1.35 µM/kg |  |  |  |  |  | 
9 | CC(=O)c1ccc2c(c1)/C(=C\CCN(C)C)c1cc(Cl)ccc1S2 (stereo in doubt; 33) [listing 1 of 2 here] | 0.53 µM/kg |  |  | 89 µM/kg | >5.4 µM/kg |  | 
10 | CCC(=O)c1ccc2c(c1)C(O)(CC1CCN(C)CC1)c1ccccc1S2 (configuration not stated) | 19.39 µM/kg |  | > 25 | >485 µM/kg |  |  | 
11 | CC(=O)c1ccc2c(c1)/C(=C\C(C)CN(C)C)c1ccccc1S2 (configuration not stated) | 1.31 µM/kg |  | 72 | 94 µM/kg |  |  | 
12 | CCC(=O)c1ccc2c(c1)/C(=C\CCN1CCN(C)CC1)c1ccccc1S2 | 0.67 µM/kg |  | 43 | 42 µM/kg |  |  | 
13 | CC(CN1c2ccccc2Sc2ccc(S(=O)(=O)N(C)C)cc21)N(C)C (configuration not stated) [FONAZINE] | 4.67 µM/kg |  | 184 | 860 µM/kg | 8.1 µM/kg |  | 
14 | CC(=O)c1ccc2c(c1)N(CCCN(C)C)c1ccccc1S2 [ACEPROMAZINE] | 0.03 µM/kg |  | 393 | 11 µM/kg | 1 µM/kg |  | 
15 | CN(C)CCCN1c2ccccc2Sc2ccc(Cl)cc21 [CHLORPROMAZINE] | 0.25 µM/kg |  |  | 39 µM/kg | 2 µM/kg |  | 
16 | CC(=O)c1ccc2c(c1)/C(=C\C(C)CN(C)C)c1cc(Cl)ccc1S2 (configuration not stated) | 1.19 µM/kg |  | 161 | 192 µM/kg |  |  | 
17 | CCC(=O)c1ccc2c(c1)/C(=C\C(CC)CN(C)C)c1ccccc1S2 (configuration not stated) | 4.14 µM/kg |  | 68 | 280 µM/kg |  |  | 
18 | CCCC(=O)c1ccc2c(c1)N(CC(C)CN(C)C)c1ccccc1S2 (configuration not stated) | 0.65 µM/kg |  | 209 | 136 µM/kg | 1.2 µM/kg |  | 
19 | CC(=O)c1ccc2c(c1)C(CCCN(C)C)c1ccccc1S2 (configuration not stated) | 0.9 µM/kg |  | 63 | 57 µM/kg |  | 5.5 µM/kg | 

Row | SMILES | Activity A [1] | Activity A [2] | Ratio [3] | Locomotor activity [4] | Activity B [5] | Activity B [6] | Activity B [7]
20 | CCC(=O)c1ccc2c(c1)/C(=C\C(C)CN(C)C)c1ccccc1S2 (configuration not stated) | 0.52 µM/kg |  | 501 | 261 µM/kg | >5.2 µM/kg |  | 
21 | CC(=O)c1ccc2c(c1)C(CC(C)CN(C)C)c1ccccc1S2 (configuration not stated) | 2.08 µM/kg |  | 181 | 377 µM/kg | >13 µM/kg |  | 
22 | CC(=O)c1ccc2c(c1)/C(=C\CCN(C)C)c1cc(Cl)ccc1S2 (stereo in doubt; 32) [listing 2 of 2 here] |  |  | 119 |  |  |  | 
23 | CCC(=O)c1ccc2c(c1)/C(=C\C(C)CN1CCOCC1)c1ccccc1S2 (configuration not stated) | 6.5 µM/kg |  | > 101 | >659 µM/kg |  |  | 
24 | CCCC(=O)c1ccc2c(c1)/C(=C\C(C)CN(C)C)c1ccccc1S2 (configuration not stated) | 1.22 µM/kg |  | 160 | 195 µM/kg |  |  | 
25 | CCC(=O)c1ccc2c(c1)/C(=C\C(C)CN(C)C)c1cc(Cl)ccc1S2 (configuration not stated) | 1.3 µM/kg |  | 411 | 534 µM/kg | >9.3 µM/kg |  | 
26 | CC(=O)c1ccc2c(c1)/C(=C\CCN(C)C)c1ccccc1S2 | 0.54 µM/kg |  | 60 | 33 µM/kg | <5.4 µM/kg |  | 
27 | CCC(=O)c1ccc2c(c1)/C(=C\CCN1CCOCC1)c1ccccc1S2 | 0.27 µM/kg |  | 463 | 125 µM/kg |  |  | 
28 | CCC(=O)c1ccc2c(c1)/C(=C\CCN(C)C)c1cc(Cl)ccc1S2 | 1.08 µM/kg |  | 644 | 695 µM/kg | >9.6 µM/kg |  | 
29 | CCC(=O)c1ccc2c(c1)/C(=C\CCN(C)C)c1ccccc1S2 (stereo in doubt; 35) [listing 2 of 2 here] | 0.45 µM/kg |  |  | 339 µM/kg | 1.9 µM/kg |  | 
30 | CN(C)CC/C=C1/c2ccccc2C=Cc2ccc(Cl)cc21 | 4.01 µM/kg |  | 26 | 103 µM/kg | >6.1 µM/kg |  | 
31 | CN(C)CC/C=C1/c2ccccc2Sc2ccc(Cl)cc21 [CHLORPROTHIXENE] | 0.39 µM/kg |  | 28 | 11 µM/kg | 2.1 µM/kg |  | 
32 | CC(=O)c1ccc2c(c1)N(CC(C)CN(C)C)c1cc(Cl)ccc1S2 (configuration not stated) | 0.32 µM/kg |  | 506 | 161 µM/kg | 1 µM/kg |  | 
33 | CCCCC(=O)c1ccc2c(c1)/C(=C\C(C)CN(C)C)c1ccccc1S2 (configuration not stated) | 3.29 µM/kg |  | 40 | 132 µM/kg |  |  | 
34 | CC(=O)c1ccc2c(c1)/C(=C\CCN(C)C)c1cc(Cl)ccc1S2 (stereo in doubt; 33) [listing 2 of 2 here] |  |  | 168 |  |  |  | 
35 | CCCC(=O)c1ccc2c(c1)/C(=C\CCN(C)C)c1ccccc1S2 | 1.5 µM/kg |  | 334 | >501 µM/kg |  |  | 5.1 µM/kg
36 | CC(C)C(=O)c1ccc2c(c1)/C(=C\CCN(C)C)c1ccccc1S2 | 0.4 µM/kg |  | 218 | 89 µM/kg |  |  | 
37 | CCC(=O)c1ccc2c(c1)/C(=C\CCN(C)C)c1ccccc1S2 (stereo in doubt; 36) [listing 2 of 2 here] |  |  | 800 |  |  |  | 
